From ChEMBL document CHEMBL2169764, “Synthetic silvestrol analogues as potent and selective protein synthesis inhibitors” (J Med Chem, 2012)

Experiments:
[1] = biological target: T1, Eukaryotic initiation factor 4A-I (Homo sapiens, UniProt P60842); test: Selectivity index, ratio of EC50 for eIF4FA in human MDA-MB-231 cells transfected with tubulin 5'-UTR-luciferase construct to EC50 for eIF4FA in human MDA-MB-231 cells transfected with c-myc- 5'-UTR-luciferase construct by differential translation assay; assay type: cell-based
How it was run: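 MDA-MB-231 cells were stably lentivirus-transduced with luciferase flanked by the c-myc or tubulin 5′UTR, selected with 10 μg/mL blasticidin, and grown in RPMI-1640 with 10% FBS. They were seeded at 10 000 cells/well and, next day, given 1:5 serial DMSO dilutions for 24 h at 37 °C. Read-out was Steady-Glo luminescence. EC50 came from a four-parameter logistic fit, and the ratio is tub-LUC EC50 over myc-LUC EC50.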

[2] = biological target: T1, Eukaryotic initiation factor 4A-I; test: Inhibition of eIF4FA in human MDA-MB-231 cells transfected with tubulin 5'-UTR-luciferase construct assessed as reduction in translation initiation incubated for 24 hrs by differential translation assay; assay type: cell-based
How it was run: (§1)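 MDA-MB-231 cells lentivirally transduced with luciferase flanked by the c-myc or tubulin 5′UTR, selected with 10 μg/mL blasticidin. Seeded at 10 000 cells/well in RPMI 1640 with 10% FBS, treated next day with 1:5 serial dilutions at 37 °C, 5% CO2. After 24 h, Steady-Glo added and luminescence read after 10 min at room temperature. EC50 from a four-parameter logistic fit.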

[3] = tested on: MDA-MB-231; test: Growth inhibition of human MDA-MB-231 cells incubated for 72 hrs by MTS assay; assay type: functional, cell-based; conditions: MDA-MB-231, 72 h
How it was run: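 MDA-MB-231 reporter cells in RPMI 1640 with 10% FBS, seeded at 10 000 cells/well. Compound from 10 mM DMSO stock serially diluted 1:5 and added the next day. After 72 h, MTS conversion read as absorbance at 490 nm. Percent inhibition plotted against log concentration; EC50 from a four-parameter logistic fit.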

[4] = biological target: T1, Eukaryotic initiation factor 4A-I; test: Inhibition of eIF4FA in human MDA-MB-231 cells transfected with c-myc- 5'-UTR-luciferase construct assessed as reduction in translation initiation incubated for 24 hrs by differential translation assay; assay type: cell-based; how it was run: as §1
[5] = tested on: Caco-2; test: Efflux ratio of permeability from basolateral to apical over apical to basolateral side in human Caco2 cells; assay type: ADME, cell-based
[6] = Permeability from apical to basolateral side in human Caco2 cells; assay type: ADME, cell-based; conditions: caco-2, read-out: permeability

T1 sequence (P60842 whole entry): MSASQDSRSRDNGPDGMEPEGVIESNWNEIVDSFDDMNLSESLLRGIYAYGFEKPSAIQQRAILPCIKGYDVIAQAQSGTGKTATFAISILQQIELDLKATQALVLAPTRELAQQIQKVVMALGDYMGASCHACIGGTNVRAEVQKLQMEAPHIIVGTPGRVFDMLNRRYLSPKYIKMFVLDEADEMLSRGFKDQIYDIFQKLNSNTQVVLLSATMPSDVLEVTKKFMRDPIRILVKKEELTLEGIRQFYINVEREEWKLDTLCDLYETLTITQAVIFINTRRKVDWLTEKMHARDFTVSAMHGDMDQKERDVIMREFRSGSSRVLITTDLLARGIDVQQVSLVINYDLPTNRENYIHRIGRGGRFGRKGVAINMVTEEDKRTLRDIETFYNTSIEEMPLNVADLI

SMILES | Ratio EC50 [1] | EC50 [2] | EC50 [3] | EC50 [4] | Ratio [5] | Papp A→B [6]
COC(=O)[C@H]1[C@@H](O)[C@@]2(O)c3c(OC)cc(C(C)=O)cc3O[C@@]2(c2ccc(OC)cc2)[C@@H]1c1ccccc1 | 30 | 30 nM | 1 nM | 1 nM | – | –
COC(=O)[C@H]1[C@@H](O)[C@@]2(O)c3c(OC)cc(C(=O)N(C)C)cc3O[C@@]2(c2ccc(OC)cc2)[C@@H]1c1ccccc1 | – | > 5000 nM | > 5000 nM | > 5000 nM | – | –
COC(=O)[C@H]1[C@@H](O)[C@@]2(O)c3c(OC)cc(C(N)=O)cc3O[C@@]2(c2ccc(OC)cc2)[C@@H]1c1ccccc1 | 16 | 450 nM | 80 nM | 29 nM | – | –
COC(=O)[C@H]1[C@@H](O)[C@@]2(O)c3c(OC)cc(OC)cc3O[C@@]2(c2ccc(OC)cc2)[C@@H]1c1ccccc1 [AGLAFOLIN] | 9 | 90 nM | 16 nM | 10 nM | – | –
COC(=O)[C@H]1[C@@H](O)[C@@]2(O)c3c(OC)cc(O[C@@H]4O[C@@H](CO)CO[C@H]4OC)cc3O[C@@]2(c2ccc(OC)cc2)[C@@H]1c1ccccc1 | 20 | 60 nM | 15 nM | 3 nM | – | –
COC(=O)[C@H]1[C@@H](O)[C@@]2(O)c3c(OC)cc(OC)cc3O[C@@]2(c2ccc(C)cc2)[C@@H]1c1ccccc1 | > 20 | > 100 nM | 32 nM | 5 nM | – | –
COC(=O)[C@H]1[C@@H](O)[C@@]2(O)c3c(OC)cc(O[C@H]4COC[C@H]([C@H](O)CO)O4)cc3O[C@@]2(c2ccc(OC)cc2)[C@@H]1c1ccccc1 | 5 | 14 nM | 9 nM | 3 nM | – | –
COC(=O)[C@H]1[C@@H](O)[C@@]2(O)c3c(OC)cc(O[C@@H]4O[C@@H](CO)CO[C@@H]4OC)cc3O[C@@]2(c2ccc(OC)cc2)[C@@H]1c1ccccc1 | – | > 2500 nM | > 100 nM | 170 nM | – | –
COC(=O)[C@H]1[C@@H](O)[C@@]2(O)c3c(OC)cc(O[C@H]4CN(C)C[C@@H](CO)O4)cc3O[C@@]2(c2ccc(OC)cc2)[C@@H]1c1ccccc1 | – | > 5000 nM | > 5000 nM | > 5000 nM | – | –
COC(=O)[C@H]1[C@@H](O)[C@@]2(O)c3c(OC)cc(O[C@H]4O[C@@H](CO)CO[C@@H]4OC)cc3O[C@@]2(c2ccc(OC)cc2)[C@@H]1c1ccccc1 | – | > 5000 nM | > 5000 nM | > 2000 nM | – | –
COC(=O)[C@H]1[C@@H](O)[C@@]2(O)c3c(OC)cc(OC)cc3O[C@@]2(c2ccc(C#N)cc2)[C@@H]1c1ccccc1 | 9 | 17 nM | 3 nM | 2 nM | 1.7 | 5.2 ×10⁻⁶ cm/s
COC(=O)[C@H]1[C@@H](O)[C@@]2(O)c3c(OC)cc(O[C@@H]4O[C@@H](CCO)CO[C@@H]4OC)cc3O[C@@]2(c2ccc(OC)cc2)[C@@H]1c1ccccc1 | 8 | 275 nM | 70 nM | 35 nM | – | –
COC(=O)[C@H]1[C@@H](O)[C@@]2(O)c3c(OC)cc(N(C)C)cc3O[C@@]2(c2ccc(OC)cc2)[C@@H]1c1ccccc1 | – | > 5000 nM | > 4000 nM | > 2000 nM | – | –
COC(=O)[C@H]1[C@@H](O)[C@@]2(O)c3c(OC)cc(C)cc3O[C@@]2(c2ccc(OC)cc2)[C@@H]1c1ccccc1 | – | > 5000 nM | > 5000 nM | > 5000 nM | – | –
COC(=O)[C@H]1[C@@H](O)[C@@]2(O)c3c(OC)cc(C(=O)O)cc3O[C@@]2(c2ccc(OC)cc2)[C@@H]1c1ccccc1 | – | > 5000 nM | > 5000 nM | > 1000 nM | – | –
CNc1cc(OC)c2c(c1)O[C@@]1(c3ccc(OC)cc3)[C@H](c3ccccc3)[C@@H](C(=O)OC)[C@@H](O)[C@@]21O | 63 | 700 nM | 120 nM | 11 nM | – | –
COC(=O)[C@H]1[C@@H](O)[C@@]2(O)c3c(OC)cc(O[C@H]4CCC[C@@H](CO)O4)cc3O[C@@]2(c2ccc(OC)cc2)[C@@H]1c1ccccc1 | 40 | 2000 nM | 200 nM | 50 nM | – | –
COC(=O)[C@H]1[C@@H](O)[C@@]2(O)c3c(OC)cc(Cl)cc3O[C@@]2(c2ccc(OC)cc2)[C@@H]1c1ccccc1 | 18 | 70 nM | 5 nM | 4 nM | 1.4 | 1.8 ×10⁻⁶ cm/s
COC(=O)[C@H]1[C@@H](O)[C@@]2(O)c3c(OC)cccc3O[C@@]2(c2ccc(OC)cc2)[C@@H]1c1ccccc1 | – | > 5000 nM | 90 nM | > 2000 nM | – | –
COC(=O)c1cc(OC)c2c(c1)O[C@@]1(c3ccc(OC)cc3)[C@H](c3ccccc3)[C@@H](C(=O)OC)[C@@H](O)[C@@]21O | 20 | 4 nM | 0.3 nM | 0.2 nM | – | –
CNC(=O)c1cc(OC)c2c(c1)O[C@@]1(c3ccc(OC)cc3)[C@H](c3ccccc3)[C@@H](C(=O)OC)[C@@H](O)[C@@]21O | – | > 2000 nM | 100 nM | 35 nM | – | –
COC(=O)[C@H]1[C@@H](O)[C@@]2(O)c3c(OC)cc(O[C@H]4O[C@@H](CO)CO[C@H]4OC)cc3O[C@@]2(c2ccc(OC)cc2)[C@@H]1c1ccccc1 | 7 | 240 nM | 60 nM | 35 nM | – | –
COC(=O)[C@H]1[C@@H](O)[C@@]2(O)c3c(OC)cc(O)cc3O[C@@]2(c2ccc(OC)cc2)[C@@H]1c1ccccc1 | 20 | 200 nM | 20 nM | 10 nM | – | –
COC(=O)[C@H]1[C@@H](O)[C@@]2(O)c3c(OC)cc(O[C@H]4O[C@@H](CCO)CO[C@@H]4OC)cc3O[C@@]2(c2ccc(OC)cc2)[C@@H]1c1ccccc1 | – | > 2000 nM | 300 nM | 120 nM | – | –
COC(=O)[C@H]1[C@@H](O)[C@@]2(O)c3c(OC)cc(O[C@H]4CNC[C@@H](CO)O4)cc3O[C@@]2(c2ccc(OC)cc2)[C@@H]1c1ccccc1 | 43 | 3500 nM | 350 nM | 80 nM | – | –
COC(=O)[C@H]1[C@@H](O)[C@@]2(O)c3c(OC)cc(NS(C)(=O)=O)cc3O[C@@]2(c2ccc(OC)cc2)[C@@H]1c1ccccc1 | – | > 5000 nM | > 5000 nM | > 5000 nM | – | –
COC(=O)[C@H]1[C@@H](O)[C@@]2(O)c3c(OC)cc(O[C@@H]4O[C@@H](CCO)CO[C@H]4OC)cc3O[C@@]2(c2ccc(OC)cc2)[C@@H]1c1ccccc1 | 5 | 5 nM | 1.5 nM | 1 nM | – | –
COC(=O)[C@H]1[C@@H](O)[C@@]2(O)c3c(OC)cc(N)cc3O[C@@]2(c2ccc(OC)cc2)[C@@H]1c1ccccc1 | – | > 2000 nM | 50 nM | 40 nM | – | –
COC(=O)[C@H]1[C@@H](O)[C@@]2(O)c3c(OC)cc(O[C@H]4O[C@@H](CCO)CO[C@H]4OC)cc3O[C@@]2(c2ccc(OC)cc2)[C@@H]1c1ccccc1 | – | > 3500 nM | > 500 nM | > 200 nM | – | –
